# Test results: ChEMBL document CHEMBL1124655, “Substituted 5-amino-4,5,6,7-tetrahydroindazoles as partial ergoline structures with dopaminergic activity” (J Med Chem, 1989)
# The source made the active and inactive calls. No cut-off for these calls is given here.
# Experiments:
# [1] = biological target: T1, D(2) dopamine receptor (Bos taurus, UniProt P20288); assay: Inhibitory activity against dopamine receptor D2 in calf corpus striatum using [3H]spiperone as radioligand; assay type: tissue-based
# T1 sequence (P20288 whole entry): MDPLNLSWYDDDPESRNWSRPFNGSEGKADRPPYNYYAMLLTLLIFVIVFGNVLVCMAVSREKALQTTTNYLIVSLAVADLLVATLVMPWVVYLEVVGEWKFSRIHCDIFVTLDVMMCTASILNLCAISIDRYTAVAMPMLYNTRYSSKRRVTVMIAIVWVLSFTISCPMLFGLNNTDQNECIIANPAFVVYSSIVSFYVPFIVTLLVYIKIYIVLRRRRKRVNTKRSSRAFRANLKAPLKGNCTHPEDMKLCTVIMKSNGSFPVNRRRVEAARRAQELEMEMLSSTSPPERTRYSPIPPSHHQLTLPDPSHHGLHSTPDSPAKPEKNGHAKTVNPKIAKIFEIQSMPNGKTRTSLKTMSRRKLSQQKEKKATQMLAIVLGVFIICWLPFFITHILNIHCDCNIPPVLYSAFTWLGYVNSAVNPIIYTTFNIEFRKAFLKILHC
# Outline: (§1)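 Displacement of [3H]spiperone binding in calf corpus striatum membranes; some values given as percent displacement at 1000 nM.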
# [2] = biological target: T2, D(2) dopamine receptor (Rattus norvegicus, UniProt P61169); assay: (§2) Inhibitory activity against dopamine receptor D2 in rat corpus striatum using [3H]apomorphine as radioligand; assay type: tissue-based
# T2 sequence (P61169 whole entry): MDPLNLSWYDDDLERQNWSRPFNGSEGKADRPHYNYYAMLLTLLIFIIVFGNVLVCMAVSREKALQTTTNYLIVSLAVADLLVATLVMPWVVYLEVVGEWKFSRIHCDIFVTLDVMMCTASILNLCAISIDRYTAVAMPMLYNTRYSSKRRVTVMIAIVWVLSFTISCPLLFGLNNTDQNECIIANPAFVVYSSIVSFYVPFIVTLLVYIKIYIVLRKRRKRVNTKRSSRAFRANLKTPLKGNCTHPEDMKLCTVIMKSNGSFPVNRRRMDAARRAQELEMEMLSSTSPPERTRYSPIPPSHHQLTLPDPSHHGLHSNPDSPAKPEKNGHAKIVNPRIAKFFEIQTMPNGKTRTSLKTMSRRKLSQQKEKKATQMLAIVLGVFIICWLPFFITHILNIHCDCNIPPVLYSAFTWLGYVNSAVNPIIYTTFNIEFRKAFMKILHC
# Outline: (§3)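 Displacement of [3H]apomorphine binding in rat corpus striatum membranes; some values given as percent displacement at 1000 nM.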
# [3] = tested on: Rattus norvegicus; assay: Inhibition of serum prolactin concentration in rats when 5 mg/kg was administered intraperitoneally; assay type: functional; details: ip, route intraperitoneal
# Outline: (§4)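 Prolactin in serum of nonreserpinized male rats (Clemens method) after 5 mg/kg ip. Values are mean ± SE for 6-10 rats; significance versus control at P<0.05.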
# [4] = tested on: Rattus norvegicus; assay: Effect on homovanillic acid concentration in whole rat brain when 10 mg/kg was administered intraperitoneally; assay type: functional; details: route intraperitoneal
# Outline: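 Rats dosed ip at 10 mg/kg. Whole brain was assayed for HVA, with dopamine and DOPAC measured alongside, by liquid chromatography with electrochemical detection. Levels are in nmol/g and expressed as % change from control. Values are mean ± standard error for five rats per group. Significance versus control was taken at P<0.05.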
# [5] = biological target: T1, D(2) dopamine receptor; assay: (§5) Inhibitory activity against Dopamine receptor D2 in calf corpus striatum using [3H]spiperone as radioligand; assay type: tissue-based; outline: as §1
# [6] = tested on: Rattus norvegicus; assay: Reduction of serum prolactin concentration in rats, 5 mg/Kg administered intraperitoneally; assay type: functional; outline: as §4
# [7] = biological target: T2, D(2) dopamine receptor; assay: Inhibitory activity against Dopamine receptor D2 in rat corpus striatum using [3H]Apomorphine as radioligand; assay type: tissue-based; outline: as §3
# [8] = tested on: Rattus norvegicus; assay: Effect on dopamine concentration in whole rat brain when 10 mg/Kg was administered intraperitoneally; assay type: functional
# Outline: (§6)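 Rats dosed 10 mg/kg ip. Whole-brain dopamine, DOPAC and HVA measured by liquid chromatography with electrochemical detection, expressed as nmol/g and as % change from a control group. Mean ± SE, five rats per group; significance at P<0.05.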
# [9] = tested on: Rattus norvegicus; assay: Effect on 3,4-Dihydroxyphenylacetic acid concentration in whole rat brain when 10 mg/Kg was administered intraperitoneally; assay type: functional; outline: as §6
# [10] = tested on: Rattus norvegicus; assay: Effect on serum corticosterone level […] when 10 mg/Kg was administered intraperitoneally; assay type: functional
# Outline: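 Rats dosed 10 mg/kg ip. Serum corticosterone determined spectrofluorometrically (Solem and Brinck-Johnsen method), reported as µg/100 mL versus a vehicle group and as % change from control. Mean ± SE, five rats per group; significance P<0.05.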
# [11] = tested on: Rattus norvegicus; assay: (§7) Effect on homovanillic acid concentration in whole rat brain when 10 mg/Kg was administered intraperitoneally; assay type: functional; outline: as §6
# [12] = tested on: Rattus norvegicus; assay: Inhibition of serum prolactin concentration in rats when 5 mg/Kg was administered intraperitoneally; assay type: functional; outline: as §4
# [13] = tested on: Rattus norvegicus; assay: as §7
# [14] = tested on: Rattus norvegicus; assay: Inhibition of serum prolactin concentration in rats when 5 mg/Kg was administered intraperitoneally; NS means not significant; assay type: functional, organism-based; outline: as §4
# [15] = tested on: Rattus norvegicus; assay: Dopa accumulation in GBL-treated rats after the administration at a dose of 3 mg/Kg; assay type: functional
# Outline: (§8)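 Male rats given compound ip; γ-butyrolactone 500 mg/kg ip 10 min later, then decarboxylase inhibitor NSD 1015 100 mg/kg ip 5 min after GBL and 40 min before sacrifice. Striatal dopa accumulation measured by LC with electrochemical detection; Roth autoreceptor paradigm. Values are mean ± SE, five rats per group; one control group received no GBL.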
# [16] = tested on: Rattus norvegicus; assay: Effect on dopamine concentration in whole rat brain when 10 mg/Kg 10 mg/kg was administered intraperitoneally; assay type: functional; details: route intraperitoneal; outline: as §6
# [17] = tested on: Rattus norvegicus; assay: Dopa accumulation in GBL-treated rats after the administration at a dose of 10 mg/Kg; assay type: functional; outline: as §8
# [18] = tested on: Rattus norvegicus; assay: Dopa accumulation in GBL-treated rats after the administration at a dose of 0.3 mg/Kg; assay type: functional; outline: as §8
# [19] = tested on: Rattus norvegicus; assay: Dopa accumulation in GBL-treated rats after the administration at a dose of 1.0 mg/Kg; assay type: functional; outline: as §8
# [20] = species: Rattus norvegicus; assay: Dopa accumulation in GBL-treated rats in the absence of the compound; assay type: functional; outline: as §8
# [21] = biological target: D(2) dopamine receptor (Rattus norvegicus) (UniProt P61169); assay: as §2; assay type: tissue-based; outline: as §3
# D(2) dopamine receptor (Rattus norvegicus), sequence (P61169 whole entry): as above
# [22] = biological target: D(2) dopamine receptor (Bos taurus) (UniProt P20288); assay: Inhibitory activity against dopamine receptor D2 in calf corpus striatum using [3H]-Spiperone as radioligand; assay type: tissue-based; outline: as §1
# D(2) dopamine receptor (Bos taurus), sequence (P20288 whole entry): as the sequence (P20288 whole entry) above
# [23] = tested on: Rattus norvegicus; assay: Effect on serum corticosterone level in whole rat brain when 10 mg/kg was administered intraperitoneally; assay type: functional; details: route intraperitoneal
# Outline: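 Rats dosed ip at 10 mg/kg. Serum corticosterone was determined spectrofluorometrically and reported in µg/100 mL, as % change from vehicle. Values are mean ± standard error for five rats per group. Significance versus control was taken at P<0.05.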
# [24] = biological target: D(2) dopamine receptor (Bos taurus) (UniProt P20288); assay: as §5; assay type: tissue-based; outline: as §1
# [25] = biological target: D(2) dopamine receptor (Rattus norvegicus) (UniProt P61169); assay: Inhibitory activity against Dopamine receptor D2 in rat corpus striatum using [3H]apomorphine as radioligand; assay type: tissue-based; outline: as §3
SMILES,IC50 [1],IC50 [2],Turnover [6],Turnover [8],Turnover [9],Turnover [10],Turnover [11],Inhibition [12],also measured
CCCN(C)C1CCc2n[nH]cc2C1 (centres undefined),–,–,2 ng/mL,5.16 nmol/g,0.43 nmol/g,41 µg/100 mL,–,–,inhibition in vivo at 5 mg/kg [3]: 82%; Turnover [4]: 0.22 nmol/g; IC50 [5]: 8330 nM; IC50 [7]: 1230 nM
CCCN(CCc1cccs1)C1CCc2n[nH]cc2C1 (centres undefined),1410 nM,160 nM,2.8 ng/mL,4.78 nmol/g,0.43 nmol/g,17.3 µg/100 mL,0.24 nmol/g,73%,–
CCCNC1CCc2nc(N)sc2C1 (centres undefined),> 1000 nM,–,3.7 ng/mL,5.08 nmol/g,0.35 nmol/g,54 µg/100 mL,–,78%,Turnover [13]: 0.15 nmol/g
c1ccc(CCNC2CCc3n[nH]cc3C2)cc1 (centres undefined),> 10000 nM,–,6 ng/mL,3.65 nmol/g,0.51 nmol/g,7.7 µg/100 mL,0.34 nmol/g,–,inhibition [14]: inactive
CSCCCNC1CCc2n[nH]cc2C1 (centres undefined),> 10000 nM,2030 nM,9.9 ng/mL,3.91 nmol/g,0.49 nmol/g,3.8 µg/100 mL,0.27 nmol/g,–,inhibition [14]: inactive
CCNC1CCc2n[nH]cc2C1 (centres undefined),11600 nM,610 nM,1.6 ng/mL,6.39 nmol/g,0.55 nmol/g,16.6 µg/100 mL,0.4 nmol/g,91%,–
CCCN[C@@H]1Cc2c[nH]nc2C[C@H]1CCCOC,–,–,4.6 ng/mL,–,–,–,–,44%,Displacement [21]: 50%; Displacement [22]: 12%
CCCN(CCCSC)C1CCc2n[nH]cc2C1 (centres undefined),3990 nM,310 nM,1.1 ng/mL,4.92 nmol/g,0.28 nmol/g,48 µg/100 mL,0.16 nmol/g,90%,–
CCCN[C@@H]1Cc2c[nH]nc2C[C@H]1CCCSC,–,–,7.8 ng/mL,–,–,–,–,–,Displacement [21]: 45%; Displacement [22]: 10%; inhibition [14]: inactive
c1csc(CCNC2CCc3n[nH]cc3C2)c1 (centres undefined),> 10000 nM,9160 nM,7.9 ng/mL,3.47 nmol/g,0.49 nmol/g,5.5 µg/100 mL,0.38 nmol/g,–,inhibition [14]: inactive
CCCN1C[C@H](CSC)C[C@@H]2c3cccc4[nH]cc(c34)C[C@H]21 [PERGOLIDE],–,–,2 ng/mL,6.42 nmol/g,0.53 nmol/g,–,–,88%,Turnover [4]: 0.32 nmol/g; Turnover [23]: 54 µg/100 mL
CCCCNC1CCc2n[nH]cc2C1 (centres undefined),–,–,13.4 ng/mL,3.9 nmol/g,0.53 nmol/g,5.8 µg/100 mL,0.36 nmol/g,–,inhibition [14]: inactive
CCCN[C@@H]1Cc2c[nH]nc2C[C@H]1CCC,–,–,5.1 ng/mL,–,–,–,–,–,Displacement [24]: 9%; Displacement [25]: 41%
CCCCN(CCC)C1CCc2n[nH]cc2C1 (centres undefined),–,–,1.9 ng/mL,4.94 nmol/g,0.39 nmol/g,38.6 ng/mL,–,–,inhibition in vivo at 5 mg/kg [3]: 83%; IC50 [5]: 10000 nM; IC50 [7]: 330 nM
CCCN[C@@H]1Cc2c[nH]nc2C[C@H]1CCCO,–,–,4.4 ng/mL,–,–,–,–,46%,Displacement [21]: 45%; Displacement [22]: 10%

# Further lines, with some results ahead:
IC50 [1],IC50 [2],SMILES,Turnover [6],Turnover [8],Turnover [9],Turnover [10],Turnover [11],Inhibition [12],also measured
> 10000 nM,> 10000 nM,CCCCNC1CCc2[nH]ncc2C1 (centres undefined),–,–,–,–,–,–,–
15200 nM,65 nM,CCCNC1CCc2n[nH]cc2C1 (centres undefined),2.4 ng/mL,–,0.51 nmol/g,31.7 µg/100 mL,0.51 nmol/g,78%,Accumulation [15]: 16.9 nM/g; Turnover [16]: 4.86 nmol/g; Accumulation [17]: 12.1 nM/g; Accumulation [18]: 25.2 nM/g; Accumulation [19]: 23.1 nM/g; Accumulation [20]: 24.8 nM/g
1060 nM,140 nM,CCCN(CCc1ccccc1)C1CCc2n[nH]cc2C1 (centres undefined),1.4 ng/mL,4.41 nmol/g,0.4 nmol/g,17.5 µg/100 mL,0.23 nmol/g,87%,–
